From PubChem BioAssay
PKA-R1A act: activators of PKA-R1A holoenzyme, primary screen, biochemical, fluorescence polarization, Cy5-IP20, bovine R1A, mouse PKAc | activation, % at 11.4 µM | cAMP-dependent protein kinase type I-alpha regulatory subunit (Bos taurus) + … | hit rate 0.083% among 340,000 | PKA-R1A dissociation; scaled: DMSO 0%, 113 µM cGMP 100%;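 active = percent activation above the mean of all tested compounds plus 3 SD, cut at about 19% in these data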;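 also: higher means more PKAc released from R1A so a rise in polarization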
bovine MsrA act: bovine MsrA enzyme activators, primary screen, biochemical, absorbance, HTS; Methionine sulfoxide reductase A (Bos taurus); purified bovine MsrA, absorbance read-out; activation, % at 10.6 µM; hit rate 0.3% among 360,000; in the data active = activation above about 7.5%;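 also: 0% = vehicle and 100% = reference activator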
PKA-R2B act: activators of PKA-R2B holoenzyme, primary screen, biochemical, fluorescence polarization, Cy5-IP20, human. hit rate 0.079% among 340,000. AID 504700, 2011. PKA-R2B holoenzyme dissociation; R2B truncated from residue 108, S112A mutant; 0% DMSO only, 100% 113 µM cGMP. activation, % at 11.4 µM. cAMP-dependent protein kinase catalytic subunit beta (Homo sapiens) + cAMP-dependent …;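 active = activation above a cutoff set at the mean over all compounds plus 3 SD, cut at about 18% in these data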;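 also: higher means more holoenzyme dissociation and a rise in polarization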
Target sequence (P31323 whole entry, looked up, other chains not shown, the tested form may be a part): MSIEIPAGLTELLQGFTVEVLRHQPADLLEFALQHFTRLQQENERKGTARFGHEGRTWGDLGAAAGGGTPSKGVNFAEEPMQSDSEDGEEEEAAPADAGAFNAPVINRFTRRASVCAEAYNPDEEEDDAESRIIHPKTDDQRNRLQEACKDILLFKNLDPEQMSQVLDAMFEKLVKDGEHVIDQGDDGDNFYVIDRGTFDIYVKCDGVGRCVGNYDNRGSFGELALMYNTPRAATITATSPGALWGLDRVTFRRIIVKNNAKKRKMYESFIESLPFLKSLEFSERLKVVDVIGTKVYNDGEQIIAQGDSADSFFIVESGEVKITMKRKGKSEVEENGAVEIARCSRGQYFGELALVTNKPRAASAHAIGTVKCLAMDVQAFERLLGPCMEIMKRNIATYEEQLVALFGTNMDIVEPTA
VIM-2 inh: VIM-2 metallo-beta-lactamase inhibitors, primary screen, biochemical, epi-absorbance readout, Pseudomonas aeruginosa enzyme; purified VIM-2, nitrocefin hydrolysis, epi-absorbance fluorescence; inhibition, % at 5.6 µM; hit rate 0.89% among 290,000;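 active = inhibition above the mean of all tested compounds plus 3 SD, cutoff set per screening run, cut at about 7.5% in these data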;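 also: red hydrolysis product quenches plate fluorescence so inhibitors raise well fluorescence; 0% = enzyme with DMSO and 100% = DMSO without enzyme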
IMP-1 inh: IMP-1 metallo-beta-lactamase inhibitors, primary screen, biochemical, epi-absorbance readout, Pseudomonas aeruginosa enzyme; purified IMP-1, nitrocefin hydrolysis, epi-absorbance fluorescence; hit rate 0.45% among 290,000; inhibition, % at 5.6 µM; AID 1556, 2009;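 active = inhibition above the mean plus 3 SD of all compounds in the same screening run, cut at about 4.5% in these data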;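 also: 0% = IMP-1 with DMSO and 100% = DMSO wells lacking enzyme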
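System: purified IMP-1 / Input: IMP-1 dispensed at 0.2 nM / Medium: 50 mM HEPES pH 7.1, 50 µM ZnSO4, 0.05% Brij 35 / Timing: 15 min enzyme–compound preincubation, then 25 min nitrocefin reaction, 25 °C / Technique: plate fluorescence quenching by hydrolysis product, ex 480/em 530 nm / Repeats: singlicate testing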
MsrA inhibitor: bovine MsrA enzyme inhibitors, primary screen, biochemical, absorbance, HTS; inhibition, % at 15.5 µM; hit rate 0.75% among 360,000; purified bovine MsrA, absorbance read-out; Methionine sulfoxide reductase A (Bos taurus);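 also: 0% = vehicle wells with enzyme and 100% = reference inhibitor wells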
MsrA inh confirm: bovine MsrA inhibitors, retest, confirmation, biochemical, absorbance, HTS; shares compounds with MsrA inhibitor; purified bovine MsrA, absorbance read-out; inhibition, % at 15.5 µM; hit rate 41% among 2,300;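 also: coupled to thioredoxin reductase with NADPH and selenocystamine and DMSO as substrate; 0% = vehicle only and 100% = full effect of reference inhibitor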
* = called active by the depositor; x = no result given. Rows were chosen to be rich in hits. Some 2.1% of all compounds tested hit in one or more screens of this group. Rule as the data show it, unless noted: active = inhibition above about 4.5%; inactive = the rest.

SMILES	PKA-R1A act	bovine MsrA act	PKA-R2B act	VIM-2 inh	IMP-1 inh	MsrA inhibitor	MsrA inh confirm
COc1cccc(-c2cnc(C(O)c3ccc(C(C)(C)C)cc3)[nH]2)c1 (stereo unspecified)	x	-0.2	x	x	x	x	x
Cc1cc(C)nc(N/N=C/c2sccc2C)n1	-1.2	-6.8	9.8	-4.3	-3.0	5.3*	4.1
COc1ccc2nc(C)cc(Nc3ccc(N4CCOCC4)cc3)c2c1	-8.6	-6.3	-2.1	4.0	-3.7	3.6	x
Nc1ccn([C@@H]2O[C@H](C(=O)N[C@H](Cc3ccccc3)C(=O)N3CCN(CCO)CC3)[C@@H](O)[C@H]2O)c(=O)n1	x	x	x	x	x	1.3	x
S=c1[nH]nc(-c2ccccc2)n1/N=C/C=C/c1ccco1	-3.1	1.7	-1.3	0.9	-4.0	5.7*	6.2*
O=C(COC(=O)C1CCN(/C=C/C(=O)C(F)(F)F)CC1)Nc1ccccc1	-5.5	-3.5	-13.1	-1.5	-2.7	4.8*	1.2
Cc1oc(-c2cccs2)nc1CS(=O)CC(=O)NCCCOC(C)C (stereo unspecified)	-1.2	2.6	-2.8	0.1	-1.2	-1.6	x
CCS(=O)(=O)c1nn2c(N)c(/C=C3/C=CC(=O)C(OC)=C3)c(=O)nc2s1	8.6	-1.3	-7.4	-3.5	-2.0	4.7*	2.6
CC(C)[C@H](NS(=O)(=O)c1ccccc1F)C(=O)NC1CCCCC1	2.7	-8.0	1.8	x	x	1.6	x
COCCN1Cc2cc(C(=O)OC)c3c(c2C1=O)c1ccccc1n3S(=O)(=O)c1ccc(C)cc1	x	x	x	x	x	0.7	x
COc1ccc(/C=N/NC(=S)Nc2ccccc2)cc1	1.9	-8.4	-1.4	-0.8	-1.3	4.9*	3.7
CC(C)(C)c1ccc(C(=O)/C=C2\NC(=O)CS2)cc1	-11.2	-11.7	-1.7	-5.8	-6.9	5.1*	4.5
CC(=O)N1CCCN(Cc2cn(-c3cc(C)ccc3C)nc2-c2ccccc2)CC1	2.6	3.2	-8.9	-3.4	-3.7	5.0*	-0.5
CC1=C(C(=O)N2CCOCC2)CC(CC(=O)NCc2ccco2)C(=O)N1Cc1ccccc1 (stereo unspecified)	-7.5	-1.0	-5.3	x	x	-0.4	x
CC(C)c1ccc2[nH]c3c(c2c1)CCC/C3=N\NC(=O)c1ccncc1	-1.6	-4.4	-12.8	-4.8	-3.8	1.4	x
CSC1=NSC2=NC(=O)/C(=C/c3coc4ccccc4c3=O)C(=N)N12	-12.4	-3.0	0.1	-0.2	0.3	1.7	x
COc1nnc(-c2ccc(N3CCCCC3)c(NC(=O)COc3ccccc3)c2)c2ccccc12	6.5	-3.6	-7.0	x	x	-1.2	x
Cc1cc2nc(-c3ccc(SCC(=O)Nc4ccc(S(=O)(=O)N5CCCC5)cc4)nc3)[nH]c2cc1C	3.9	-8.2	8.2	-3.7	-2.8	5.0*	3.0
Cn1nc(-c2ccccc2)c(N2CCCCC2)cc1=O	-1.0	-5.4	8.8	-2.2	0.3	-0.1	x
COc1ccc(-c2cc(C(F)(F)F)nc(SCCC(=O)N3CCCC3)n2)cc1	-7.8	-4.4	-9.1	-0.7	-0.5	1.2	x
CCCNC1=C(N(C(C)=O)c2cccc(F)c2)C(=O)c2ccccc2C1=O	-4.2	-8.6	2.1	-1.3	-5.3	21.6*	5.0*
O=C(CN1C(=O)/C(=C/c2cccc(Cl)c2)SC1=S)NC1C=CS(=O)(=O)C1 (stereo unspecified)	2.9	-4.6	-3.8	-1.7	4.4	2.0	x
O=C(O)CC1S/C(=N/N=C/c2ccc(-c3ccccc3[N+](=O)[O-])o2)NC1=O (stereo unspecified)	9.4	-4.4	-1.8	-4.9	-4.3	4.9*	4.3
CCOC(=O)C1=C(c2ccccc2)OC(N)=C(C#N)C1c1ccco1 (stereo unspecified)	-4.0	-4.3	6.5	-1.9	-2.6	6.3*	3.0
Cc1occc1C(=O)N/N=C/C=C/c1ccccc1	-4.3	-6.0	-1.2	-3.2	-4.0	5.5*	5.1*
SMILES	PKA-R1A act	bovine MsrA act	PKA-R2B act	VIM-2 inh	IMP-1 inh	MsrA inhibitor	MsrA inh confirm
Cc1ccc(C2=NS(=O)(=O)N(C)C(C(=O)NCc3ccccn3)=C2)cc1	3.6	2.3	-3.8	-5.2	-4.6	5.2*	2.4
Cc1ccc(C2=NS(=O)(=O)N(C)C(C(=O)N3CCCCC3)=C2)cc1	-14.4	-3.4	-5.0	-2.3	-3.4	5.0*	3.0
COc1ccc(C2=NS(=O)(=O)N(C)C(C(=O)N3CCN(C)CC3)=C2)cc1	-6.4	-3.6	-5.8	-0.8	-3.0	5.9*	2.8
Nc1ccc(C(=O)N/N=C2\CCCc3c2[nH]c2ccccc32)cc1	1.2	-5.8	-8.2	-3.6	-1.7	5.3*	7.1*
COC(=O)C1=C(C(=O)OC)SC2(S1)C(C(=O)OC)=C(C(=O)OC)SC1=C2c2cc(C)ccc2NC1(C)C	-15.1	-11.2	-8.1	-0.6	-2.9	6.1*	3.0
CC1(C(=O)Nc2ccc3c(c2)OCO3)CCN1C(=O)Cc1cccc2ccccc12 (stereo unspecified)	x	-2.0	x	x	x	-0.8	x
CCCCc1n[nH]c2c1/C(=N/OCC)CC(C)(C)C2	x	-2.0	x	-0.5	-0.5	19.3*	12.9*
CCN1C[C@@H]2[C@@H]3C(=O)N(C)C(=O)[C@@H]3[C@](C)(C1=O)N2C(=O)c1ccc(Cl)cc1	1.4	6.8	-6.8	x	x	0.1	x
CC(C)n1cc(/C=N/Nc2ccc(C(=O)O)cc2)c2ccccc21	-1.1	-2.1	0.4	0.0	-1.0	5.5*	4.2
O=C(O)c1cc(N/N=C/C=C/c2ccccc2)ccc1Cl	-1.9	-5.1	4.4	-3.0	-2.4	5.1*	4.3
CC(C)CC1OC(C)CC2=C1C(=O)OC(C)(C)O2 (stereo unspecified)	x	-0.9	x	x	x	-1.3	x
Nc1ccc(-c2nc3c(Cl)cc(N)cc3[nH]2)cc1	-7.8	-5.3	1.9	-0.1	-0.8	5.2*	4.1
CCN1CCN(c2ccc(NC(=O)c3cccc(OCc4ccccc4)c3)cc2)CC1	-15.1	1.0	-8.3	5.4	-2.6	0.9	x
COc1cc2c(cc1O)CC[n+]1cc3c(OC)c(OC)ccc3cc1-2	2.8	-4.1	1.7	-0.7	-4.3	5.2*	2.9
CC(=O)Nc1ccc(S(=O)(=O)NCC(=O)OCC(=O)NNC(=O)c2ccccc2)cc1	12.6	0.5	1.7	x	x	-1.2	x
CCOC(=O)C1CSCCS(=O)(=O)N1Cc1ccccc1C (stereo unspecified)	x	x	x	x	x	1.6	x
C=CCC(NCc1ccccc1)c1ccccc1 (stereo unspecified)	-3.3	-12.1	7.5	2.5	0.3	0.8	x
Cc1ccc(/C=C/C(=O)Nc2nnc(C)s2)o1	-7.5	-3.9	7.0	-2.1	-1.9	7.6*	5.3*
